Experiment [1] concerns the target Cyclin-dependent kinase 13 (Homo sapiens) (UniProt Q14004). Kind of experiment: Binding affinity to wild-type human partial length CDC2L5 (H675 to S1054 residues) expressed in mammalian expression system assessed as residual binding level at 1 uM by Kinomescan method relative to control.
Experiment [2] deals with Death-associated protein kinase 3 (Homo sapiens) (UniProt O43293). The experiment can be described thus: Binding affinity to wild-type human partial length DAPK3 (M1 to A277 residues) expressed in bacterial expression system assessed as residual binding level at 1 uM by Kinomescan method relative to control.
Death-associated protein kinase 3 (Homo sapiens), sequence (O43293 whole entry, looked up, the tested form may be a part): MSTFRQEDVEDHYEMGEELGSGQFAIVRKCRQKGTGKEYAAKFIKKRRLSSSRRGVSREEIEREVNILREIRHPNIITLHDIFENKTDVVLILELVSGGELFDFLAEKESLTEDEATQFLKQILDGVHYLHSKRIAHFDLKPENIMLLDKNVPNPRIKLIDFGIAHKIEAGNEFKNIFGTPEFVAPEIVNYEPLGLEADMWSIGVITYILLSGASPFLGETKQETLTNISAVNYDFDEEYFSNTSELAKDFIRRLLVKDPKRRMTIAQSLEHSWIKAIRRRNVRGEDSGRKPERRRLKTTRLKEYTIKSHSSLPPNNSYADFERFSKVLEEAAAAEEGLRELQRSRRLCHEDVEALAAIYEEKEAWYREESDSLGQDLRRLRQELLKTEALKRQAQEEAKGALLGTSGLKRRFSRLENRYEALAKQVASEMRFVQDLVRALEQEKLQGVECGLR
The target of experiment [3] is Serine/threonine-protein kinase DCLK2 (Homo sapiens) (UniProt Q8N568). Kind of experiment: Binding affinity to wild-type human partial length DCAMKL2 (K273 to V664 residues) expressed in bacterial expression system assessed as residual binding level at 1 uM by Kinomescan method relative to control.
The target of experiment [4] is Serine/threonine-protein kinase/endoribonuclease IRE1 (Homo sapiens) (UniProt O75460). The experiment can be described thus: Binding affinity to wild-type human partial length ERN1 (S551 to E852 residues) expressed in mammalian expression system assessed as residual binding level at 1 uM by Kinomescan method relative to control.
Serine/threonine-protein kinase/endoribonuclease IRE1 (Homo sapiens), sequence (O75460 19-977 limits assumed): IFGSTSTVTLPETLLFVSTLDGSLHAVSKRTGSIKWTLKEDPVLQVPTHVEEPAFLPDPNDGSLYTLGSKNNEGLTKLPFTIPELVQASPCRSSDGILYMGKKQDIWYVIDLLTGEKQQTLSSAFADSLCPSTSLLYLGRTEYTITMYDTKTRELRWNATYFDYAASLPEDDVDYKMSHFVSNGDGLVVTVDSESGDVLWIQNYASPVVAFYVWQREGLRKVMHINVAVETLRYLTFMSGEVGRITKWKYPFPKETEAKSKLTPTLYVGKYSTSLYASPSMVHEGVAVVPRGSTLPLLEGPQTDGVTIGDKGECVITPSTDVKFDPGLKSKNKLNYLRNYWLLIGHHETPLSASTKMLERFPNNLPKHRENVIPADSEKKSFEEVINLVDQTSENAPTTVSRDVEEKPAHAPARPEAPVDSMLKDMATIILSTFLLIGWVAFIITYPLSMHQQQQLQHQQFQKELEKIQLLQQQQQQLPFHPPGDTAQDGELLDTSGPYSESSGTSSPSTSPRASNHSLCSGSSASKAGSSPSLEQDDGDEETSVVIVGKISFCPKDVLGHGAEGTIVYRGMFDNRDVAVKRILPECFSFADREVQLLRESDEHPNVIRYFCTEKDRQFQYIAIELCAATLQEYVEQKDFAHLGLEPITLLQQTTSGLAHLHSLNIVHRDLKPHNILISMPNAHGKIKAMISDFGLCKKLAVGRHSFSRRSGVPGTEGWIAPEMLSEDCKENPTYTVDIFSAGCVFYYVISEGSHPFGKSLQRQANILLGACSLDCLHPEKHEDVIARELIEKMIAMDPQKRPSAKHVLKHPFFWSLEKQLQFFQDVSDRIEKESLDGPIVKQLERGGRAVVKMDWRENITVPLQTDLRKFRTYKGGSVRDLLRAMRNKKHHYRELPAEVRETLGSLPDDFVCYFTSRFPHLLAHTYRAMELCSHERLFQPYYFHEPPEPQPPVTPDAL
Experiment [5] relates to Receptor-type tyrosine-protein kinase FLT3 (Homo sapiens), P36888 [D835Y]. Kind of experiment: Binding affinity to human partial length FLT3 D835Y mutant (Q580 to Y969 residues) expressed in bacterial expression system assessed as residual binding level at 1 uM by Kinomescan method relative to control. In a few lines:
(§1)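 Kinome-wide single-concentration binding screen (KINOMEscan) at 1 μM against a panel of 468 purified kinases and mutants. Read-out is relative binding of each kinase compared with control. Selectivity across the panel was summarised as an S(10) score.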

Experiment [6] has as its target Beta-adrenergic receptor kinase 1 (Homo sapiens) (UniProt P25098). The experiment can be described thus: Binding affinity to wild-type human full length GRK2 (M1 to L689 residues) expressed in mammalian expression system assessed as residual binding level at 1 uM by Kinomescan method relative to control. An outline of the steps:
(§2)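 Single-concentration (1 μM) competition-binding screen run by KINOMEscan against a panel of 468 purified kinases and mutants. The read-out is the relative binding activity of the test compound to each kinase.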

Experiment [7] concerns the target Glycogen synthase kinase-3 alpha (Homo sapiens) (UniProt P49840). Kind of experiment: Binding affinity to wild-type human full length GSK3A (M1 to S483 residues) expressed in bacterial expression system assessed as residual binding level at 1 uM by Kinomescan method relative to control. In a few lines:
as §2

For experiment [8], the target named is Interleukin-1 receptor-associated kinase 1 (Homo sapiens) (UniProt P51617). Kind of experiment: Binding affinity to wild-type human partial length IRAK1 (R194 to S712 residues) expressed in mammalian expression system assessed as residual binding level at 1 uM by Kinomescan method relative to control.
Experiment [9] deals with Interleukin-1 receptor-associated kinase 4 (Homo sapiens) (UniProt Q9NWZ3). Kind of experiment: Binding affinity to wild-type human partial length IRAK4 (M1 to S460 residues) expressed in mammalian expression system assessed as residual binding level at 1 uM by Kinomescan method relative to control.
Experiment [10] concerns Mast/stem cell growth factor receptor Kit (Homo sapiens), P10721 [V559D,T670I]. Kind of experiment: Binding affinity to human partial length KIT V559D/T670I double mutant (Y545 to D952 residues) expressed in bacterial expression system assessed as residual binding level at 1 uM by Kinomescan method relative to control. In a few lines: as §1
Experiment [11] deals with Serine/threonine-protein kinase LATS2 (Homo sapiens) (UniProt Q9NRM7). Kind of experiment: Binding affinity to wild-type human partial length LATS2 (Q641 to V1088 residues) expressed in mammalian expression system assessed as residual binding level at 1 uM by Kinomescan method relative to control.
Serine/threonine-protein kinase LATS2 (Homo sapiens), sequence (Q9NRM7 whole entry, the tested form may be a part): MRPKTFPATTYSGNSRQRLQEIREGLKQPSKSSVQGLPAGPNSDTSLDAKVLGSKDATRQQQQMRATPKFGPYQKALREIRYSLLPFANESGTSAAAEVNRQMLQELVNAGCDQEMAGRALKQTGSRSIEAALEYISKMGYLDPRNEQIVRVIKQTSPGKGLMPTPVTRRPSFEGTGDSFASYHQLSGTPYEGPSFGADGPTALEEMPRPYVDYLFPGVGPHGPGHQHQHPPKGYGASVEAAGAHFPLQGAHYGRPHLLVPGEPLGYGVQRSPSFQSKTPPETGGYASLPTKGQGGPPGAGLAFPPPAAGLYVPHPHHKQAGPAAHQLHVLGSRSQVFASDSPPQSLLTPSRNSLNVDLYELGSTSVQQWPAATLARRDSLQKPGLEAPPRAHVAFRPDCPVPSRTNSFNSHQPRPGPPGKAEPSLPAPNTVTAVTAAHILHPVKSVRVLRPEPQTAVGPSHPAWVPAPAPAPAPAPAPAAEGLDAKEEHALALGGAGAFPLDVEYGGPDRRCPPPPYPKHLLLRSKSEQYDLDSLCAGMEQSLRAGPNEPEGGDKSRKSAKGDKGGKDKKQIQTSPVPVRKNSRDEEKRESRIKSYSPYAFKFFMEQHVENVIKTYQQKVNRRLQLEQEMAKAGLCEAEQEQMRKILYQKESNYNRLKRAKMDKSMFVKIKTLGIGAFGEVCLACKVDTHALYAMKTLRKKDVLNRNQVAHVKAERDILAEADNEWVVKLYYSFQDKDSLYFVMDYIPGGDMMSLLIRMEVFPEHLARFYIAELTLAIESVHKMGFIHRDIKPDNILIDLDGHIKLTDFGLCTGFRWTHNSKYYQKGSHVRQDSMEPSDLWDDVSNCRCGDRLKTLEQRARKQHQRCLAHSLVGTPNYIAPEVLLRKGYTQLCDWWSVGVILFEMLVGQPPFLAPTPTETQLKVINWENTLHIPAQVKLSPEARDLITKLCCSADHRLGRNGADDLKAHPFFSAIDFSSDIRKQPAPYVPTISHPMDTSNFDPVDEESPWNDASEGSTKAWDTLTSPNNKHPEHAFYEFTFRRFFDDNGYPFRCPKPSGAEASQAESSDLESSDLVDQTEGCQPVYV
The target in experiment [12] is Mitogen-activated protein kinase kinase kinase kinase 5 (Homo sapiens) (UniProt Q9Y4K4). Kind of experiment: Binding affinity to wild-type human partial length MAP4K5 (M1 to P297 residues) expressed in bacterial expression system assessed as residual binding level at 1 uM by Kinomescan method relative to control.
The target of experiment [13] is Myosin-IIIb (Homo sapiens) (UniProt Q8WXR4). The experiment can be described thus: Binding affinity to wild-type human partial length MYO3B (M1 to D357 residues) expressed in bacterial expression system assessed as residual binding level at 1 uM by Kinomescan method relative to control.
Experiment [14] concerns the target cAMP-dependent protein kinase catalytic subunit alpha (Homo sapiens) (UniProt P17612). The experiment can be described thus: Binding affinity to wild-type human partial length PKAC-alpha (G10 to F351 residues) expressed in bacterial expression system assessed as residual binding level at 1 uM by Kinomescan method relative to control.
For experiment [15], the target named is cAMP-dependent protein kinase catalytic subunit beta (Homo sapiens) (UniProt P22694). Kind of experiment: Binding affinity to wild-type human full length PKAC-beta (M1 to F351 residues) expressed in bacterial expression system assessed as residual binding level at 1 uM by Kinomescan method relative to control. An outline of the steps: (§3)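 Single-concentration KINOMEscan (DiscoverX) binding screen at 1 μM against a panel of 468 purified kinases and mutants. The read-out is binding relative to control.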

The target in experiment [16] is Protein kinase C epsilon type (Homo sapiens) (UniProt Q02156). The experiment can be described thus: Binding affinity to wild-type human partial length PRKCE (A378 to P737 residues) expressed in mammalian expression system assessed as residual binding level at 1 uM by Kinomescan method relative to control. In a few lines:
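KINOMEscan competition binding against a panel of 468 purified kinases/mutants, compound tested at 1 μM; readout is relative binding activity versus control.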

The target of experiment [17] is Serine/threonine-protein kinase RIO1 (Homo sapiens) (UniProt Q9BRS2). The experiment can be described thus: Binding affinity to wild-type human full length RIOK1 (M1 to K568 residues) expressed in bacterial expression system assessed as residual binding level at 1 uM by Kinomescan method relative to control. An outline of the steps: as §3
For experiment [18], the target named is Wee1-like protein kinase 2 (Homo sapiens) (UniProt P0C1S8). The experiment can be described thus: Binding affinity to wild-type human partial length WEE2 (M204 to K492 residues) expressed in bacterial expression system assessed as residual binding level at 1 uM by Kinomescan method relative to control.
A further experiment concerns NCI-H1703. The experiment can be described thus: Antiproliferative activity against human NCI-H1703 cells after 72 hrs by CellTiter-Glo or CCK-8 assay. The format is functional. The following applies: NCI-H1703, 72 h. An outline of the steps: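 Cells in RPMI 1640 with 10% FBS at 37 °C, 5% CO2, seeded at 1–3 × 10^4 cells/mL with serial compound dilutions for 72 h. Viability read by CellTiter-Glo luminescence or CCK-8 absorbance (450/655 nm), normalized to DMSO control.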

The next experiment relates to EOL1. The experiment can be described thus: Antitumor activity against human EOL-1 cells xenografted in nu/nu mouse assessed as reduction in tumor cell proliferation at 25 to 100 mg/kg/day, ip by KI-67-staining based microscopic analysis. The format is functional, organism-based. In a few lines:
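Female nu/nu mice (6 weeks) given subcutaneous right-flank injection of 5 million EOL-1 cells in PBS/Matrigel 1:1. At 200–400 mm3 tumors, randomized to groups of 6 and dosed daily i.p. for 14 days at 25, 50 or 100 mg/kg/d in 0.5% methylcellulose/0.4% Tween80. Tumor volume = W²×L/2, measured daily.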
In general terms: A xenograft is tissue or cells of one species grown in another, often human tumour cells in immunodeficient mice.

For experiment [19], the target named is Vascular endothelial growth factor receptor 2 (Homo sapiens) (UniProt P35968).

Activity calls are given as the source filed them. The calls are words filed in the database; no cut-off is given here.

Cyclin-dependent kinase 13 (Homo sapiens), sequence (Q14004 whole entry, looked up, the tested form may be a part): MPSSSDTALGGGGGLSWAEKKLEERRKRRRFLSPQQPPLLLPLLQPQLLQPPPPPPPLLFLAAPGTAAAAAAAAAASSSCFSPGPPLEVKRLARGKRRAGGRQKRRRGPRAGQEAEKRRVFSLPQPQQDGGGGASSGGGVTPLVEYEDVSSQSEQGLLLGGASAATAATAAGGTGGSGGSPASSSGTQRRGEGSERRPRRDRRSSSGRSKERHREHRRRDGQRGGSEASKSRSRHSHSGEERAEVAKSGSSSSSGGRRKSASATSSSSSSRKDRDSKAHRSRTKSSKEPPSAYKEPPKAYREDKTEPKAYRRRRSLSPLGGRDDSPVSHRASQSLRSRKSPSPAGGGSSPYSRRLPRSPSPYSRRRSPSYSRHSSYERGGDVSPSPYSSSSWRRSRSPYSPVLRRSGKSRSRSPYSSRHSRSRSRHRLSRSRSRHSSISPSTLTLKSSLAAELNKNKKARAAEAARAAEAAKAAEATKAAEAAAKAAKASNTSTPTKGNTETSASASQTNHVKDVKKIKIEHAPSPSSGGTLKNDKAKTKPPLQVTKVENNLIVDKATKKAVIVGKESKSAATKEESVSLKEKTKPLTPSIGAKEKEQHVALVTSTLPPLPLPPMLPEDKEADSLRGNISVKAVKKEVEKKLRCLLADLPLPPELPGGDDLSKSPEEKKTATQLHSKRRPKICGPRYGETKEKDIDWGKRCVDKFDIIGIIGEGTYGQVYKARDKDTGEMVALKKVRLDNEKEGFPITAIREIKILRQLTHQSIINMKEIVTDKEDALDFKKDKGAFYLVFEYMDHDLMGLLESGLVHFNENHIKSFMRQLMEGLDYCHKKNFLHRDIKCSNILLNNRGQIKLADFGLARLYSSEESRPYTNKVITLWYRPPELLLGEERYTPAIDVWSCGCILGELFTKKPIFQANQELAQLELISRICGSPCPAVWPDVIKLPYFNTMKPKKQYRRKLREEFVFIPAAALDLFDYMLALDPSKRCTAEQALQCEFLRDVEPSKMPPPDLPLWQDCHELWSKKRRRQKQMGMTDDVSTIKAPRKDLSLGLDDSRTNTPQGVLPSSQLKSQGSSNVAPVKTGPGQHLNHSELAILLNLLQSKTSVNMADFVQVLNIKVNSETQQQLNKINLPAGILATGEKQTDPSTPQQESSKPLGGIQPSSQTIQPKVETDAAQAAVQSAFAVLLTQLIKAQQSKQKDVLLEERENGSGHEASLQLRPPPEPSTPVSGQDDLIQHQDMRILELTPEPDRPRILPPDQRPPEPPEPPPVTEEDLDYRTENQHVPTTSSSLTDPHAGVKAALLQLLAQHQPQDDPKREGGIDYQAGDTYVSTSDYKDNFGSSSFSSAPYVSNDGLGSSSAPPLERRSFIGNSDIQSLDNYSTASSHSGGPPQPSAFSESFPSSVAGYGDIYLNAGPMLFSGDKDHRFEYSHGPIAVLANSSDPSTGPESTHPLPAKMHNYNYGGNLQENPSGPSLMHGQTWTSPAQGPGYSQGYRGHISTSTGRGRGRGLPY
Beta-adrenergic receptor kinase 1 (Homo sapiens), sequence (P25098 whole entry, the tested form may be a part): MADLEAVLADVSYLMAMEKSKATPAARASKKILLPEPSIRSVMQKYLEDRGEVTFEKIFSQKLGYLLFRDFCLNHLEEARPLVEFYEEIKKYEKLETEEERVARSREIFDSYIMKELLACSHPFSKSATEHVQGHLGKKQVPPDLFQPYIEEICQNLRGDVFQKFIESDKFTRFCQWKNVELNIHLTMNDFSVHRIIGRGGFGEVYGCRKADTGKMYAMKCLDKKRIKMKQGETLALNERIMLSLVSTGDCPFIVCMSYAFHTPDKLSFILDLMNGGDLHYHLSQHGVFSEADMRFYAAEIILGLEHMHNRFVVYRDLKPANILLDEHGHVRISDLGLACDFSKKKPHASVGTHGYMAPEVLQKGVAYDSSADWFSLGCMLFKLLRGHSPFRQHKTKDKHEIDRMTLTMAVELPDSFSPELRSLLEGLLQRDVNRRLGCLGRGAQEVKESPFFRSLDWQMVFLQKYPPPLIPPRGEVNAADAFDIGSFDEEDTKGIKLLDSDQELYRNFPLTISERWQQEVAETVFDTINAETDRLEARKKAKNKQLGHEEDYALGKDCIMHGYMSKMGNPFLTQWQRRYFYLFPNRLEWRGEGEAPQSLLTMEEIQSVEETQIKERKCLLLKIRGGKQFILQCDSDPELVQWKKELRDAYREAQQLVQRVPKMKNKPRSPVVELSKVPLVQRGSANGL

In the case of `Cc1ccc(NC(=O)c2ccc(CN(CCN(C)C)C(=O)c3cccnc3)cc2)cc1Nc1nccc(-c2cccnc2)n1`, the Activity in experiment [1] came out at 100%; in experiment [2] it was 93%; in [3], 96%; in experiment [4] it was 96%; in experiment [5], 95%; in [6] it was 100%. Also, the Activity is 100% in experiment [7]; 98% in experiment [8]; 100% in [9]; 76% in experiment [10]; 100% in [11]; 97% in experiment [12]. The Activity is 97% in [13]; 95% in experiment [14]; 77% in experiment [15]; 80% in experiment [16]; 100% in experiment [17]; 96% in experiment [18]. Further, the 50% growth inhibitory concentration (GI50) (as a rule, the concentration at which growth is held to half of that of the control) is 5.37 µM with NCI-H1703 and greater than 10 µM in experiment [19]. In addition, the outcome in the experiment on EOL1 was Active.

The values above are taken from ChEMBL document CHEMBL4229344 (Eur J Med Chem, 2018).
